{"source": "paper PMC7740640", "about": "(Xenobiotica; the fate of foreign compounds in biological …, 2020)", "assay_type_in_all_cases": "in vitro ADME", "key": {"CYP2C8 [1]": {"biological_target": "T1, CYP2C8 (Homo sapiens, UniProt P10632)", "T1 sequence (P10632 1-490)": "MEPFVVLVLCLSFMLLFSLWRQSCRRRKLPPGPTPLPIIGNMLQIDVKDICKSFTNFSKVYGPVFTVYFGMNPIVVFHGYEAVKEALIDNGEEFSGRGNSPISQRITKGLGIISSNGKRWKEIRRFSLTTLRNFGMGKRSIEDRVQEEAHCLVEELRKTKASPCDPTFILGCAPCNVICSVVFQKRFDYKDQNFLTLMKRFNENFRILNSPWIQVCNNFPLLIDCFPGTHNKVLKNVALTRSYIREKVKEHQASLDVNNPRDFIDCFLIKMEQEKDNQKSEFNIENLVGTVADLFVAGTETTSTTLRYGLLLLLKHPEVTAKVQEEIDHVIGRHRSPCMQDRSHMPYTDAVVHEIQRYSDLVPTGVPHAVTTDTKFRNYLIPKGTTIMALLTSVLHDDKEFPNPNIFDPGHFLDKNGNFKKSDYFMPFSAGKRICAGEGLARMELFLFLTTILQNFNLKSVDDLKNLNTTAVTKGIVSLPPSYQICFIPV", "assay": "C152 metabolism"}, "CYP2C9 [2]": {"biological_target": "T2, CYP2C9 (Homo sapiens, UniProt P11712)", "T2 sequence (P11712 whole entry)": "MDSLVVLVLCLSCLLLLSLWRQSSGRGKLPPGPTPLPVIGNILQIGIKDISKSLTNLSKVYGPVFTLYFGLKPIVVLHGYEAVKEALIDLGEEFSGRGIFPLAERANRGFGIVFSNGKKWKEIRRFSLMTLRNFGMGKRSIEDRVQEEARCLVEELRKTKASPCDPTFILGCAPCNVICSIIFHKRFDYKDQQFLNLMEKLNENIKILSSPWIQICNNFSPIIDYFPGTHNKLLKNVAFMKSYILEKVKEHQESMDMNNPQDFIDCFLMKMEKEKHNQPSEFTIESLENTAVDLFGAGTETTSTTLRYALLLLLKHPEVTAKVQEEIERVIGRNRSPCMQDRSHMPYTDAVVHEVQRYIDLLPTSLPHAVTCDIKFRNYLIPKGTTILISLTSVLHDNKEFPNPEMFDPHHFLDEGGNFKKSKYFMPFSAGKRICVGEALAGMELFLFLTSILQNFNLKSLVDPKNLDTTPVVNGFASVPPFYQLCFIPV", "assay": "C152 metabolism", "conditions": "for Specific rate: CYP2C9", "method_in_brief": "(§1)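 Human P450s in Supersomes that co-express human CPR and cytochrome b5. Reaction in 0.1 M Na-HEPES pH 7.4 with 60 mM KCl, stirred at 30 °C. C152 0.1–30 μM added from acetone stock; 200 μM NADPH starts it. Fluorescence rise read at 500 nm (isosbestic, mono-demethylation step). Rate is the linear slope over 3–5 min, scaled by the C151–C152 fluorescence difference. Michaelis–Menten or Hill fit, Vmax per P450, 2–6 runs; rate at 30 μM computed from fit.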"}, "CYP2C19 [3]": {"biological_target": "T3, CYP2C19 (Homo sapiens, UniProt P33261)", "T3 sequence (P33261 whole entry)": "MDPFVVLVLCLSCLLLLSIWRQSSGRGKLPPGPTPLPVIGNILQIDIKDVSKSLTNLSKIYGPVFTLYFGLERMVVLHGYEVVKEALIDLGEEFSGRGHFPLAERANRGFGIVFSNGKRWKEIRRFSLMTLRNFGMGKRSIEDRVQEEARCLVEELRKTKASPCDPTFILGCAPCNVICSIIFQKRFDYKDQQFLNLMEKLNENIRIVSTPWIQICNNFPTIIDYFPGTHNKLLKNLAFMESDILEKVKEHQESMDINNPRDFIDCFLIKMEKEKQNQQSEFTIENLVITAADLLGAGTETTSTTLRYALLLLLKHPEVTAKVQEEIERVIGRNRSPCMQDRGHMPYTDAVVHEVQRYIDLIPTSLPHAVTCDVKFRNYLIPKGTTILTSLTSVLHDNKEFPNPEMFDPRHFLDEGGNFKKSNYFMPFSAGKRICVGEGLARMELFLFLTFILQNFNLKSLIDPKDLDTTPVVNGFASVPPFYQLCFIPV", "assay": "C152 metabolism", "conditions": "for Specific rate: CYP2C19", "method_in_brief": "as §1"}, "CYP3A5": {"biological_target": "CYP3A5 (Homo sapiens, UniProt P20815)", "sequence (P20815 whole entry)": "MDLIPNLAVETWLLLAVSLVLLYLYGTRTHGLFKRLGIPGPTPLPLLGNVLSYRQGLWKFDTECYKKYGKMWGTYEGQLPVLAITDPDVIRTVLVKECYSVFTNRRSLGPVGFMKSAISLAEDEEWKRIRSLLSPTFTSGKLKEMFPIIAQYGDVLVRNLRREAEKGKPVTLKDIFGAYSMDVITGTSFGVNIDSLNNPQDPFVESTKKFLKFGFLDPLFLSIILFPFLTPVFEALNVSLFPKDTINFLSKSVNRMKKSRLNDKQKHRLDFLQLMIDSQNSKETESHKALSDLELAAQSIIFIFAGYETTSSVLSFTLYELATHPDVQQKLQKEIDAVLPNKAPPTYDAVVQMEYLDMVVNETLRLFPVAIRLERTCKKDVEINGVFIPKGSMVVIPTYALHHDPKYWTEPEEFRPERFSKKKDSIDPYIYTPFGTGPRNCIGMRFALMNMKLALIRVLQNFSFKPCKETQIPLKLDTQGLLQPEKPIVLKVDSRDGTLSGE", "assay": "C152 metabolism", "conditions": "for Specific rate: CYP3A5", "method_in_brief": "as §1"}, "CYP2E1": {"biological_target": "CYP2E1 (Homo sapiens, UniProt P05181)", "sequence (P05181 whole entry)": "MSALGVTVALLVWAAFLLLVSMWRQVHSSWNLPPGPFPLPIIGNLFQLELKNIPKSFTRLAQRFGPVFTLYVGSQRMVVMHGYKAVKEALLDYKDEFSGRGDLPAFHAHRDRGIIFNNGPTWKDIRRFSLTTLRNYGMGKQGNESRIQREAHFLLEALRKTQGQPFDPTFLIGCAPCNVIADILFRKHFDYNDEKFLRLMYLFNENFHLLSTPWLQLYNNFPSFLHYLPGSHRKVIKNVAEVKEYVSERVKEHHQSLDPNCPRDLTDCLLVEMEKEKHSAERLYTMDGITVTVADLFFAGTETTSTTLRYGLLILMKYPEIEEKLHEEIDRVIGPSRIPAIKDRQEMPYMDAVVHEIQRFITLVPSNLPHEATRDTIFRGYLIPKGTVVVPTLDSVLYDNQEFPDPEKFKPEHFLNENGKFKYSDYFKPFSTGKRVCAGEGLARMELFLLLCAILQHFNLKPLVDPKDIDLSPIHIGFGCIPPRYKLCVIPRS", "assay": "C152 metabolism by Supersomes containing CYP2E1", "conditions": "recombinant CYP2E1 Supersomes"}, "CYP2C19 [4]": {"biological_target": "T3, CYP2C19", "assay": "Formation of C151 from C152", "conditions": "SS(2C19)", "method_in_brief": "(§2)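 Probes hold 5–20 pmol P450 in 0.1 M Na-HEPES pH 7.4 with 60 mM KCl. C152 added from 0.5 or 4 mM acetone stock; reaction started with 500 μM NADPH (final), run 5 min at 30 °C with shaking. Quenched with isopropanol containing phenacetin internal standard, then centrifuged. C151 quantified by reverse-phase LC with ESI-positive MRM MS/MS (m/z 230.16→157.2). Michaelis–Menten or Hill fit; normalized per P450 (Supersomes) or CPR (HLM).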"}, "CYP3A4 [5]": {"biological_target": "T4, CYP3A4 (Homo sapiens, UniProt P08684)", "T4 sequence (P08684 2-503 limits assumed)": "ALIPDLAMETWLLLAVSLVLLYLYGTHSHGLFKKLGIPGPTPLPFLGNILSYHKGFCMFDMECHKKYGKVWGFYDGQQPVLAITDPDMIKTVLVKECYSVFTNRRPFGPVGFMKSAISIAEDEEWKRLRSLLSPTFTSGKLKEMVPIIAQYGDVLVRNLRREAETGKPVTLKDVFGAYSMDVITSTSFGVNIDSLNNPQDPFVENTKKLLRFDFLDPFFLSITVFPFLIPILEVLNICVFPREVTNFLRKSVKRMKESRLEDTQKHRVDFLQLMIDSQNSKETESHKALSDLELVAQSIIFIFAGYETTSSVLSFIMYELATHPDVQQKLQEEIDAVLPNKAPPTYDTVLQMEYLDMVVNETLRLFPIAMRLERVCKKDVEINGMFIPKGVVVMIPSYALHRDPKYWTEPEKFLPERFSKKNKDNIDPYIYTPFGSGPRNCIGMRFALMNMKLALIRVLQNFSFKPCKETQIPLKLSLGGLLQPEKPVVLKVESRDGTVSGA", "assay": "Formation of C151 from C152", "conditions": "SS(3A4)", "method_in_brief": "as §2"}, "[6]": {"system": "human liver microsomes (HLM)", "assay": "Formation of C151 from C152", "method_in_brief": "as §2"}, "CYP1A2": {"biological_target": "T5, CYP1A2 (Homo sapiens, UniProt P05177)", "T5 sequence (P05177 2-516 limits assumed)": "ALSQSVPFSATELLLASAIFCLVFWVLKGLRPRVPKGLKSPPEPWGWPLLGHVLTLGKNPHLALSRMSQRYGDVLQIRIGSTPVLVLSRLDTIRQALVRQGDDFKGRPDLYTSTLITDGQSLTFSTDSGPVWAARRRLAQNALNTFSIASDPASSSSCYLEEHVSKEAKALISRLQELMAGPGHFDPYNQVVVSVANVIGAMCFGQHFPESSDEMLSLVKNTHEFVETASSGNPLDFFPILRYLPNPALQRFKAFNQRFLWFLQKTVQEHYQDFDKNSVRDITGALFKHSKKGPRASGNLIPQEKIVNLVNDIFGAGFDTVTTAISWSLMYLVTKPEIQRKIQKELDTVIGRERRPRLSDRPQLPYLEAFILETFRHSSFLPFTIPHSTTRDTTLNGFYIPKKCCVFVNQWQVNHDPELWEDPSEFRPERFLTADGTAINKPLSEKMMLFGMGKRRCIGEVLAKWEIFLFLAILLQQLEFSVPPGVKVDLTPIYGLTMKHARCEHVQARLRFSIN", "assay": "Projected involvement in C152 metabolism in HLM", "method_in_brief": "(§3)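 Calculated values, no new incubations. Each of seven C152-metabolizing P450s has a fractional content in the pooled HLM P450 pool (LC-MS/MS MRM). That fraction is multiplied by its Supersome Vmax (saturation) or by its rate at 30 μM C152 from Hill or Michaelis–Menten parameters. Expected participation (% TNR) is each normalized rate divided by the sum of all seven.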"}, "CYP2C8 [7]": {"biological_target": "T1, CYP2C8", "assay": "Projected involvement in C152 metabolism in HLM"}, "CYP2C9 [8]": {"biological_target": "T2, CYP2C9", "assay": "Projected involvement in C152 metabolism in HLM", "method_in_brief": "as §3"}, "CYP3A4 [9]": {"biological_target": "T4, CYP3A4", "assay": "Projected involvement in C152 metabolism in HLM", "method_in_brief": "as §3"}, "[10]": {"conditions": "at 30 μM C152, calculated from fit parameters"}, "[11]": {"conditions": "at saturation (Vmax in Supersomes)"}, "[12]": {"conditions": "C151 formed over total C152 metabolized"}, "[13]": {"conditions": "mol C151 formed per mol P450 per min"}, "[14]": {"conditions": "read-out: KM or S50 (Formation of C151, LC-MS), Michaelis-Menten fit"}, "[15]": {"conditions": "at saturation of all P450 species"}, "[16]": {"conditions": "at saturation of all P450 species, % TNR"}}, "note": "Where “and” joins values, the source holds several entries; their conditions need not be identical. Equal values may be shown once."}
{"smiles": "CN(C)c1ccc2c(C(F)(F)F)cc(=O)oc2c1", "note": "[C152, 7-Dimethylamino-4-trifluromethylcoumarin]", "values": [{"measurement": "Specific rate", "setting": "CYP2C8 [1]; CYP2C8, at 30 μM C152, calculated from fit parameters", "result": 1.9, "unit": "min⁻¹"}, {"measurement": "N, Hill coefficient (C152 metabolism, fluorimetric assay)", "setting": "CYP2C8 [1]; SS(2C8)", "result": "2.6±0.3"}, {"measurement": "Vmax (C152 metabolism, fluorimetric assay)", "setting": "CYP2C8 [1]; SS(2C8), mol C152 per mol P450 per min", "result": "2.6 ± 0.8", "unit": "min⁻¹"}, {"measurement": "Km", "setting": "CYP2C8 [1]; read-out: KM or S50 (C152 metabolism, fluorimetric assay), SS(2C8), Hill fit (S50), 30 °C, pH 7.4", "result": "12 ± 6", "unit": "µM"}, {"measurement": "Specific rate", "setting": "CYP2C9 [2]; [10]", "result": 2.0, "unit": "min⁻¹"}, {"measurement": "Specific rate", "setting": "CYP2C9 [2]; [11]", "result": 3.9, "unit": "min⁻¹"}, {"measurement": "Vmax (C152 metabolism, fluorimetric assay)", "setting": "CYP2C9 [2]; SS(2C9), mol C152 per mol P450 per min", "result": "3.9 ± 1.2", "unit": "min⁻¹"}, {"measurement": "Km", "setting": "CYP2C9 [2]; read-out: KM or S50 (C152 metabolism, fluorimetric assay), SS(2C9), Michaelis-Menten fit, 30 °C, pH 7.4", "result": "29 ± 8", "unit": "µM"}, {"measurement": "Specific rate", "setting": "CYP2C19 [3]; [10]", "result": 6.5, "unit": "min⁻¹"}, {"measurement": "Specific rate", "setting": "CYP2C19 [3]; [11]", "result": 7.8, "unit": "min⁻¹"}, {"measurement": "Vmax (C152 metabolism, fluorimetric assay)", "setting": "CYP2C19 [3]; SS(2C19), mol C152 per mol P450 per min", "result": "7.8 ± 3.4", "unit": "min⁻¹"}, {"measurement": "Fraction of C151 formed, Fluorimetry", "setting": "CYP2C19 [3]; SS(2C19), scanning fluorimetry with PCA", "result": "3.2±2.4", "unit": "%"}, {"measurement": "Km", "setting": "CYP2C19 [3]; read-out: KM or S50 (C152 metabolism, fluorimetric assay), SS(2C19), Michaelis-Menten fit, 30 °C, pH 7.4", "result": "5.7 ± 1.1", "unit": "µM"}, {"measurement": "Specific rate", "setting": "CYP3A5; [10]", "result": 9.5, "unit": "min⁻¹"}, {"measurement": "Specific rate", "setting": "CYP3A5; [11]", "result": 15.3, "unit": "min⁻¹"}, {"measurement": "Vmax (C152 metabolism, fluorimetric assay)", "setting": "CYP3A5; SS(3A5), mol C152 per mol P450 per min", "result": "15 ± 4", "unit": "min⁻¹"}, {"measurement": "Km", "setting": "CYP3A5; read-out: KM or S50 (C152 metabolism, fluorimetric assay), SS(3A5), Michaelis-Menten fit, 30 °C, pH 7.4", "result": "19 ± 9", "unit": "µM"}, {"measurement": "activity with C152", "setting": "CYP2E1", "result": "no detectable activity"}, {"measurement": "Fraction of C151 formed, LC-MS", "setting": "CYP2C19 [4]; [12]", "result": "5.6±0.4", "unit": "%"}, {"measurement": "Vmax (Formation of C151, LC-MS)", "setting": "CYP2C19 [4]; [13]", "result": "0.43 ± 0.03", "unit": "min⁻¹"}, {"measurement": "Km", "setting": "CYP2C19 [4]; [14]", "result": "6.7 ± 1.5", "unit": "µM"}, {"measurement": "N, Hill coefficient (Formation of C151, LC-MS)", "setting": "CYP3A4 [5]", "result": "1.4±0.4"}, {"measurement": "Fraction of C151 formed, LC-MS", "setting": "CYP3A4 [5]; [12]", "result": "5.4±2.4", "unit": "%"}, {"measurement": "Vmax (Formation of C151, LC-MS)", "setting": "CYP3A4 [5]; [13]", "result": "0.94 ± 0.41", "unit": "min⁻¹"}, {"measurement": "Km", "setting": "CYP3A4 [5]; read-out: KM or S50 (Formation of C151, LC-MS), Hill fit (S50)", "result": "6.4 ± 1.1", "unit": "µM"}, {"measurement": "Vmax (Formation of C151, LC-MS)", "setting": "[6]; mol C151 formed, normalized per CPR", "result": "1.3 ± 0.2", "unit": "min⁻¹"}, {"measurement": "Km", "setting": "[6]; [14]", "result": "3 ± 0.5", "unit": "µM"}, {"measurement": "Normalized rate", "setting": "CYP1A2; at 30 μM C152", "result": 0.375, "unit": "min⁻¹"}, {"measurement": "Expected participation", "setting": "CYP1A2; at 30 μM C152, % TNR", "result": 3.08, "unit": "%"}, {"measurement": "Normalized rate", "setting": "CYP1A2; [15]", "result": 0.412, "unit": "min⁻¹"}, {"measurement": "Expected participation", "setting": "CYP1A2; [16]", "result": 3.10, "unit": "%"}, {"measurement": "Normalized rate", "setting": "CYP2C8 [7]; at 30 μM C152", "result": 0.020, "unit": "min⁻¹"}, {"measurement": "Expected participation", "setting": "CYP2C8 [7]; at 30 μM C152, % TNR", "result": 0.16, "unit": "%"}, {"measurement": "Normalized rate", "setting": "CYP2C8 [7]; [15]", "result": 0.022, "unit": "min⁻¹"}, {"measurement": "Expected participation", "setting": "CYP2C8 [7]; [16]", "result": 0.17, "unit": "%"}, {"measurement": "Normalized rate", "setting": "CYP2C9 [8]; at 30 μM C152", "result": 0.496, "unit": "min⁻¹"}, {"measurement": "Expected participation", "setting": "CYP2C9 [8]; at 30 μM C152, % TNR", "result": "4% and 4.08%"}, {"measurement": "Normalized rate", "setting": "CYP2C9 [8]; [15]", "result": 0.981, "unit": "min⁻¹"}, {"measurement": "Normalized rate", "setting": "CYP3A4 [9]; at 30 μM C152", "result": 10.3, "unit": "min⁻¹"}, {"measurement": "Expected participation", "setting": "CYP3A4 [9]; at 30 μM C152, % TNR", "result": "84% and 84.75%"}, {"measurement": "Normalized rate", "setting": "CYP3A4 [9]; [15]", "result": 10.8, "unit": "min⁻¹"}]}
